ChEMBL document CHEMBL1156682, “Synthesis and antioxidant activity evaluation of new hexahydropyrimido[5,4-c]quinoline-2,5-diones and 2-thioxohexahydropyrimido[5,4-c]quinoline-5-ones obtained by Biginelli reaction in two steps” (Eur J Med Chem, 2008)

Experiments:
Format in all cases: functional
[1] = test system: Radical scavenging activity; assay: Antioxidant activity assessed as DPPH radical scavenging activity at 200 uM/L after 2 hrs
In short: (§1)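 DPPH radical scavenging read as absorbance at 517 nm. %RSA = [(A_DPPH − A_S)/A_DPPH] × 100, where A_S is absorbance with compound added at a given level and A_DPPH is absorbance of DPPH solution alone. Mean of three independent samples per compound.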

[2] = Antioxidant activity assessed as hydroxyl radical scavenging activity at 200 uM/L after 2 hrs
In short: (§2)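 Hydroxyl radical scavenging by benzoic acid hydroxylation, with OH· generated by Fenton reaction. Sample was mixed with phosphate buffer (pH 7.4, 0.1 mol), then H2O2 solution (10 mmol) was added, and the mixture was incubated at 37 °C for 2 h. Fluorescence of the hydroxylated benzoic acid was read at excitation 305 nm, emission 407 nm.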

[3] = Antioxidant activity assessed as hydroxyl radical scavenging activity at 100 uM/L after 2 hrs; in short: as §2
[4] = Antioxidant activity assessed as hydroxyl radical scavenging activity at 50 uM/L after 2 hrs; in short: as §2
[5] = test system: Radical scavenging activity; assay: Antioxidant activity assessed as DPPH radical scavenging activity at 250 uM/L after 2 hrs; in short: as §1
[6] = Antioxidant activity assessed as hydroxyl radical scavenging activity at 20 uM/L after 2 hrs; in short: as §2
[7] = test system: Radical scavenging activity; assay: Antioxidant activity assessed as DPPH radical scavenging activity at 50 uM/L after 2 hrs; in short: as §1
[8] = test system: Radical scavenging activity; assay: Antioxidant activity assessed as DPPH radical scavenging activity at 150 uM/L after 2 hrs; in short: as §1
[9] = test system: Radical scavenging activity; assay: Antioxidant activity assessed as DPPH radical scavenging activity at 100 uM/L after 2 hrs; in short: as §1
[10] = Antioxidant activity assessed as hydroxyl radical scavenging activity at 150 uM/L after 2 hrs; in short: as §2

Row | SMILES | Activity [1] [%] | Activity [2] [%] | Activity [3] [%] | Activity [4] [%] | Activity [5] [%] | Activity [6] [%] | Activity [7] [%] | Activity [8] [%] | Activity [9] [%] | Activity [10] [%]
1 | CC1=C2C(=O)Nc3ccccc3C2NC(=S)N1C (stereo not given) | 17.9 | 88.2 | 77.2 | 69.4 | 26.2 | 56.3 | 4 | 14.1 | 8.2 | 82.3
2 | CCN1C(=O)NC2C(=C1C)C(=O)Nc1c(Cl)cccc12 (stereo not given) | 8.1 | 86.7 | 80.6 | 74.1 | 11.8 | 63.8 | 1.9 | 4.3 | 2.3 | 84.4
3 | CC1=C2C(=O)Nc3c(Cl)cccc3C2NC(=O)N1C (stereo not given) | 16.2 | 89.2 | 82.9 | 77.3 | 17.4 | 66 | 3.1 | 10.2 | 5.4 | 87.3
4 | CC1=C2C(=O)Nc3cc(Cl)ccc3C2NC(=S)N1C (stereo not given) | 23.8 | 90.2 | 87.5 | 76.5 | 30.6 | 68.7 | 9.5 | 17.8 | 11.2 | 88.5
5 | CC1=C2C(=O)Nc3cccc(Cl)c3C2NC(=O)N1C (stereo not given) | 5.4 | 83.3 | 80.9 | 72.8 | 7.6 | 67.1 | 1.5 | 5 | 2.1 | 83.2
6 | CC1=C2C(=O)Nc3cccc(F)c3C2NC(=S)N1C (stereo not given) | 17.4 | 83.3 | 80.2 | 78.8 | 25.4 | 70.6 | 3.3 | 12.4 | 8.6 | 81.5
7 | CC1=C2C(=O)Nc3cccc(Cl)c3C2NC(=S)N1C (stereo not given) | 15.3 | 92.3 | 87.4 | 82.7 | 24.9 | 68 | 7.7 | 9.5 | 8.2 | 89.8
8 | CCN1C(=O)NC2C(=C1C)C(=O)Nc1ccccc12 (stereo not given) | 9.1 | 89.1 | 81.1 | 70.9 | 10.5 | 58.1 | 3.4 | 6.7 | 4.8 | 86.5
9 | CCN1C(=O)NC2C(=C1C)C(=O)Nc1cccc(F)c12 (stereo not given) | 8.7 | 83.1 | 72.4 | 58.4 | 9.8 | 12.5 | 3 | 6 | 4.6 | 80.2
10 | CC1=C2C(=O)Nc3ccccc3C2NC(=O)N1C (stereo not given) | 9.8 | 89.7 | 80.8 | 71.8 | 12 | 58.4 | 2.5 | 9.1 | 6.6 | 83.7
